The EternaBench riboswitch data

System: MS2 coat protein
Assay: apparent Kd, MS2 coat protein; higher = weaker binding; RNA-MaP array; FMN 200 µM where present
How it was run: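 The apparent Kd is reported as the median of filtered per-cluster binding-curve fits. To get these curves, designs transcribed by stalled E. coli RNA polymerase on Illumina sequencing-chip clusters were titrated with SNAP-549-labelled MS2 coat protein from 0.7 or 1.5 nM, doubling to 3 µM. Titrations were run without and then with constant ligand in 100 mM Tris-HCl pH 7.5, 80 mM KCl, 4 mM MgCl2, BSA, DTT, yeast tRNA and Tween-20, and green signal was normalised to red-channel RNA signal and control-cluster median Fmax.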

[1] = designed as: OFF switch for flavin mononucleotide, no ligand
[2] = ligand present: flavin mononucleotide, designed as: OFF switch for flavin mononucleotide
[3] = designed as: ON switch for flavin mononucleotide, no ligand
[4] = ligand present: flavin mononucleotide, designed as: ON switch for flavin mononucleotide

| Sequence | apparent Kd [1] [nM] | apparent Kd [2] [nM] | apparent Kd [3] [nM] | apparent Kd [4] [nM] |
| --- | --- | --- | --- | --- |
| GUGUACAGAGGAUAUAUAUGGGCAUGGAAACAUGCAUCUUCACAUGAGGAUCACCCAUGUAGAAGGCUGUACAC | 143 | 84.6 |  |  |
| GUGUACAGAGGAUAUGCACGAGGAGUUACGAAAGUAACUUCACAUGAGGAUCACCCAUGUAGAAGGCUGUACAC | 14.4 | 17.8 |  |  |
| GUGUACAUAUCAGGAUAUCAUCGAGUGGAUUAACACAGUGAUUACAUGAGGAUCACCCAUGUGCUUGAGAAGGGAUUACAAUGU | 19.3 | 16.4 |  |  |
| GUGUAGAUAGGAUAUGCUUUGAGCCUACGAAAGUACGCUCGACAUGAGGAUCACCCAUGUAGAAGGGUUUACAC | 119 | 58.9 |  |  |
| GUGUAGGGAGGAUAUACAUGAGGAUCACCCAUGUGAAUAAGAUAGAAUAAGAUAAAGUGUAGAAGGUCUAGUGU | 66 | 51.9 |  |  |
| GUGUAUAGCCUCGAGGAUAUCCUGUAAUGCACAUGAGGAUCACCCAUGUAUGAGCGAGUUUUUUGGGAGAAGGCGAGUUAUCGGU |  |  | 26.6 | 16.9 |
| GUGUCCUUAGGAUAUGUUGAGUUAUACAUGAGGAUCACCCAUGUUCCUCGGUAUUGGUCCAUAGAAGGAAGGUUGC | 346 | 337 |  |  |
| GUGUCUAACUAGAAGGCCGAUAGCAAAGCUAUCGGAGGAUAUGGGUUCCGGAAACGGACAUGAGGAUCACCCAUGUGGCACAAA |  |  | 103 | 13.8 |
| GUGUGAAUAAGAGGAUAUAUACAACAUGAGGAUCACCCAUGUACCCGUGUAGUAGAAGGUUUGUUUUUAUAUAAUAUUAUAUUU |  |  | 27.4 | 22.8 |
| GUGUUGUCAGGAUAUCUUACAUAACUAUCGUUGUUACCAUUGGAGAAGGGACAUGAGGAUCACCCAUGUUAUCG | 24.3 | 25.4 |  |  |
| GUUAAACAUGAGGAUCACCCAUGUAAGGAUAUGCUGCGGUCGCGAUGACGUGACUGCAGCAGAAGGUACAAAUG | 86.8 | 96.5 |  |  |
| GUUAAACAUGAGGAUCACCCAUGUAAGGAUAUGCUGCGGUCGCGCUGACGUGACUGCAGCAGAAGGUACAAUUG | 100 | 77.4 |  |  |
| GUUACACAUGAGGAUCACCCAUGUAAGGAUAUGCUGCGGUCGCGCUGACGUGACUGCAGCAGAAGGUACAAUUG | 84.7 | 88.6 |  |  |
| GUUACAUGAGGAUCACCCAUGUAUGUGUGGGAGUAAGUGUCUUAGGAUAUCUAUUAUUGAAAUUAAGAGAAGGAAGAUUGUUGU |  |  | 113 | 104 |
| GUUAUGCGAGGAUAUACAUGAGGAUCACCCAUGUAAUCUGGUGGCGUGAAAAUAAAGUGUAGAAGGCGCUGACC | 17.6 | 31.9 |  |  |
| GUUAUGCGGCAGGAUAUCCAUCCGCGGUAUGAUGGAGAAGGGCCGACAUGAGGAUCACCCAUGUGCGUCCUAAG | 55.6 | 198 |  |  |
| GUUAUGUUAGGAUAUGCUUAUGGUGGAUAAUCAGAUAUGAUGCAGAAGGGACAUGAGGAUCACCCAUGUACUGU | 21 | 23.8 |  |  |
| GUUCAGUCAGGAUAUUUGUAACGCUCGGUAUCGAGUGGUAAGAAGAAGGGACAUGAGGAUCACCCAUGUCAGUA | 20.1 | 17.6 |  |  |
| GUUCUGCCUCCUGCCGGAACAUGAGGAUCACCCAUGUUGCCUGAGGAUAUCCUAUGGCGCCCACAGGAGAAGGCGGGCAACAUA | 38.1 | 233 |  |  |

| Sequence | apparent Kd [1] [nM] | apparent Kd [2] [nM] | apparent Kd [3] [nM] | apparent Kd [4] [nM] |
| --- | --- | --- | --- | --- |
| GUUCUUCCUGUAAGGAUAUCCAUGUAUCAAUUUAUGGAGAAGGUACAUGAGGAUCACCCAUGUCACCCGCGUUA | 20.9 | 50.7 |  |  |
| GUUGCUACUGAGGAUAUUAUUUUAUUCGACUGAUAAGAAGGCAGUACAUGAGGAUCACCCAUGUGGGUAGCCAG | 23.8 | 67.8 |  |  |
| GUUGGGUGUCAUGUCGCACAUGAGGAUCACCCAUGUAAGAGGUAGGAUAUCCACGAGUAACAAGAGGAGAAGGGCCGUCAGCGU | 25.8 | 32.2 |  |  |
| GUUGUAUGAGGAUAUACAUGAGGAUCACCCAUGUGUGUUGUGAACGAUGUACGUUUAUGUAGAAGGCGUGCGGC | 17.8 | 21.5 |  |  |
| GUUGUCUAUGUAGGAUAUGCGAGGCGAGGCCUCGCAGAAGGACAUGAGGAUCACCCAUGUAUUGCGGUCUGCGUUCAGAUCGCU | 32.9 | 286 |  |  |
| GUUGUGUAUGUAGGAUAUGCGAAGCAAAGCUUCGCAGAAGGACAUGAGGAUCACCCAUGUAUUGCAGCCUGCAAACAGGCUGCU | 40.2 | 170 |  |  |
| GUUGUGUGAGGAUAUUCCUGGCCGUGUGGCCGGUUUGGGUGGCAGAAGGUACAUGAGGAUCACCCAUGUACGGG | 96.9 | 75.8 |  |  |
| GUUGUUCGAGGAUAUACAUGAGGAUCACCCAUGUGUGUUGUGGGCGACGUUCGUUUAUGUAGAAGGCGAGCGGC | 63.3 | 92.1 |  |  |
| GUUUAGUGAGGAUAUGUGGCUUCGAUCGUGCGAAGAAGGCUACAGAAGGCACAUGAGGAUCACCCAUGUUCCUC | 101 | 728 |  |  |
| GUUUGUUAUUAGAAGGUGCCAGCGAGAGCUGCAACAUGAGGAUCACCCAUGUGUCGGUGACGACGCAAGGAUAUGGUGGUGGAU |  |  | 402 | 193 |
| GUUUUUCCUCAUGUACAUGAGGAACAUGAGGAUCACCCAUGUAGAAGGAAUUUUUUUAAGUUUAGUUAGGAUAUACAUAUAUUU | 72.9 | 64.5 |  |  |
| UAAAAGCGGAAGGAUAUGUGUCUAAAGUCUGUAGCAGAAGGUCCGACAUGAGGAUCACCCAUGUGACCUGGUGC | 11.1 | 13.9 |  |  |
| UAAAAGUGAGGAUAUCCAAUAUAUGACAUGAGGAUCACCCAUGUUUCCACUCGUACCUCCGGAGAAGGCACAAAGU | 29.5 | 28.5 |  |  |
| UAAACACCCUCAUGUGCCUGAGGACAUGAGGAUCACCCAUGUGAGGAUAUAGCCAUUAAAUCUAACUAGAAGGUAUAGGAAAUC | 651 | 190 |  |  |
| UAACAAAUUGUCAGGAUAUCAGUCCCGGCCCAGAUUGAGAAGGGACAUGAGGAUCACCCAUGUAUGAUUCUCAG |  | 114 |  |  |
| UAACAGACGCCUUACAUGAGGAUCACCCAUGUGGCCUUAACCAGAAGGCCCGGAAGAUGACUCAGGGAGGAUAUGGUUUAACAG |  |  | 349 | 57.3 |
| UAACAGCAAGGAUAUACGGGCUGUGCUUUUCAUUUCUUACAACAUGAGGAUCACCCAUGUAGAAGGUGCAACAU | 32.5 | 76.9 |  |  |
| UAACCUCGCGUCAGGAUAUGUGAGGACUGUGACGCACAGAAGGGACAUGAGGAUCACCCAUGUGAAAGAAAUAA | 26.8 | 82.5 |  |  |
| UAAGAAGCACUCGGAACCGGACAAUGAGAAGGCCACGCACAUGAGGAUCACCCAUGUAAAGCUAUGGAGGAUAUCAUGAUGGAA |  |  | 80.9 | 8.71 |

| Sequence | apparent Kd [1] [nM] | apparent Kd [2] [nM] | apparent Kd [3] [nM] | apparent Kd [4] [nM] |
| --- | --- | --- | --- | --- |
| UAAGAUUAUUGAGGAUAUGGUAAUUUUUAUUAACCAGAAGGCAAACUCAACAUGAGGAUCACCCAUGUAUAAAGGGUAUUAGUU | 68 | 63.4 |  |  |
| UAAGCGAUACAGAAGGGAAACAUGAGGAUCAGCCGCGACAUGAGGAUCACCCAUGUUUACUUAUUUCAGGAUAUGUACAGUAGC |  |  | 612 | 272 |
| UAAGUACAGAAGUACUCCGGGUCCAGAAGGGACAUGAGGAUCACCCAUGUACCGUUGAUUGCUUGUCAGGAUAUGGACCCGGCC | 6.83 | 25.7 |  |  |
| UAAUAAUAAUAAUAGCAGUUACAUGAGGAUCACCCAUGUAUAUAGGAUAUCGUCAGGAAUACUGACGAGAAGGAUAUACUCUGC | 21.9 | 26.2 |  |  |
| UAAUAAUAGCAAGGAUAUGAUUAUUAUAAUAUAUCAGAAGGUGCACAUGAGGAUCACCCAUGUUUUAUAAUUUGUAAUUUAAAU | 54.4 | 37.9 |  |  |
| UAAUAAUAGUCAGGAUAUAGUUAUUAUAAUAUACUAGAAGGGACACAUGAGGAUCACCCAUGUUUUAUAAUUUGUAAUUUAAAU | 21.6 | 17.7 |  |  |
| UAAUAAUUAUGAGGAUAUAUACAACAUGAGGAUCACCCAUGUACCCAUGUAGUAGAAGGCAUAUUUUUAGUUAAUAAUAUAACU |  |  | 82.2 | 33 |
| UAAUCACCCUCAUGUACCUGAGGACAUGAGGAUCACCCAUGUAAGGAUAUAGCCAUUAAAUCUAACUAGAAGGUAUAGGUAAUC | 808 | 624 |  |  |
| UAAUCUCAGAUAGGAUAUAUAGGAUAACUUAAGACCUAACAUGAGGAUCACCCAUGUGAUUAUUCGUAGAAGGAUCAUUGAACA |  |  | 259 | 263 |
| UAAUGUUAGCGAGGAUAUCGUUUAUUGAAGUUACGAGAAGGCGCUCUUCUUACAUGAGGAUCACCCAUGUCUGUUUUGCAUGAU |  |  |  | 51.9 |
| UAAUUACCGAUCGGUUUGACUUAGCAGGAUAUACAUGAGGAUCACCCAUGUCAAGGGCGUGCCCGGUAGAAGGGUUGGGUUCAA | 35.1 | 54.9 |  |  |
| UACAGACAUGAGGAUCACCCAUGUGAGGAUAUCGAUAACGAUAAAAUAAUAUAAACAACGAGAAGGCACAGCAU | 34.3 | 40.3 |  |  |
| UACAUGAGGAUCACCCAUGUUUUGUCGUGUAUGGUAUUUAUCUAGGAUAUCAAUCUAUGUAUUUAUGAGAAGGAGAAUAUUAAU | 41.8 | 37.3 |  |  |
| UACAUGUGAGGAUAUGUACGAGACCCUGACGGGCCUCGCAGGCAGAAGGCACAUGAGGAUCACCCAUGUGACCG | 27.2 | 99.1 |  |  |
| UACGAUGUACAUGAGGAUCACCCAUGUCAUAUGCCCGUGACACAGGAUAUCCAGGAUAGGCCAAAGGAGAAGGGUGAUCCGCGG |  |  | 66.9 | 139 |
| UACGCACAGAAGUACUCCGGGUCCAGAAGGGACAUGAGGAUCACCCAUGUACCGUUGAUUGCUUGUCAGGAUAUGGACCCGGCC | 6.82 | 26.3 |  |  |
| UACGGACAUGAGGAUCACCCAUGUGAGGAUAUCGGUACCGAUAGCAUAAUCUACUCGGCGAGAAGGCACAGCGU | 30.7 | 40.1 |  |  |
| UACUACGCAGGAUAUACAUGAGGAUCACCCAUGUGUCUGCGAUAGGCACGUGAAAUCCGUAGAAGGGUGUAGAU | 42 | 109 |  |  |
